The results in this text go back to article PMC9827987 (Chemmedchem, 2022).

Some results are limits rather than exact numbers.

One assay concerns the target PfDHFR-QM (Plasmodium falciparum, UniProt P13922, I164L/N51I). Put plainly: DHFR enzyme inhibition assay, quadruple mutant. It counts as biochemical.
In a further assay the target is PfDHFR-WT (Plasmodium falciparum, UniProt P13922, N108S/R59C). Put plainly: DHFR enzyme inhibition assay, wild type. The class given is biochemical.
Another assay concerns KB cells. Nature of the assay: Cytotoxicity, sulforhodamine B staining, KB. It counts as cell-based. To be noted: Homo sapiens, read-out: IC50 KB. (In SRB staining, fixed cells bind dye roughly in proportion to their protein.)
For a further assay, the target named is T1, HsDHFR (Homo sapiens, UniProt P00374).
T1 sequence (P00374 1-187): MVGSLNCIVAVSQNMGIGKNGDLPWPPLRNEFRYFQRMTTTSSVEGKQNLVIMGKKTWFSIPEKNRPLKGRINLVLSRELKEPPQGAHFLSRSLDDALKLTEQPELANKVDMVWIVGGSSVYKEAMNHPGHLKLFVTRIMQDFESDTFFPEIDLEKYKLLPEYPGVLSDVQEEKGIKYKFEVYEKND
Nature of the assay: biochemical.

The subject of assay [1] is P. falciparum V1/S (QM PfDHFR). Put plainly: In vitro antimalarial activity, 3H-hypoxanthine incorporation, V1S. It counts as cell-based. To be noted: Plasmodium falciparum, read-out: IC50 PfV1S. The method in brief: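 P. falciparum V1/S (quadruple-mutant PfDHFR, chloroquine-resistant) grown in human erythrocytes at 37 °C under 3% CO2. Medium was RPMI 1640 with 25 mM HEPES, 0.2% NaHCO3, 40 µg/mL gentamicin and 8% human serum. Activity was measured by ³H-hypoxanthine incorporation.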

For assay [2], the system named is P. falciparum TM4/8.2 (wild type PfDHFR). Put plainly: In vitro antimalarial activity, 3H-hypoxanthine incorporation, TM4/8.2. The class given is cell-based. To be noted: Plasmodium falciparum, read-out: IC50 PfTM4/8.2.

Usually Ki stands for the equilibrium dissociation constant of an inhibitor or competing ligand from its target.

On to `Nc1nc(N)c(CNCCc2ccccc2Cl)c(C2CCCCC2)n1` [7 u, 6‐Cyclohexyl‐5‐{[(2‐chlorophenethyl)amino]methyl}pyrimidine‐2,4‐diamine], for which the figures for the Ki at PfDHFR-QM, on PfDHFR-WT and on HsDHFR were 0.038 ± 0.001 µM, 0.022 ± 0.002 µM and above 250 µM, respectively. In addition, the IC50 in the assay on KB cells was 22 ± 0.05 µM; in assay [1], 16 ± 1 µM; in assay [2], 3.3 ± 0.3 µM.

For `Nc1nc(N)c(CNCCc2cccc(Cl)c2)c(C2CCCCC2)n1` [7 v, 6‐Cyclohexyl‐5‐{[(3‐chlorophenethyl)amino]methyl}pyrimidine‐2,4‐diamine], the Ki on PfDHFR-QM was 0.036 ± 0.004 µM; on PfDHFR-WT it was 0.025 ± 0.001 µM; on HsDHFR, above 250 µM. Further, the IC50 in the assay with KB cells worked out at 23 ± 0.2 µM; in assay [1] it was 4 ± 0.2 µM; in assay [2], 3.1 ± 0.4 µM.

In the case of `Nc1nc(N)c(CNCCc2ccc(Cl)cc2Cl)c(C2CCCCC2)n1` [7 x, 6‐Cyclohexyl‐5‐{[(2,4‐dichlorophenethyl)amino]methyl}pyrimidine‐2,4‐diamine], the results for the Ki on PfDHFR-QM, at PfDHFR-WT and at HsDHFR were 0.123 ± 0.008 µM, 0.007 ± 0.0003 µM and above 250 µM, respectively. Besides, the values for the IC50 (with KB cells; in assay [1]; in assay [2]) were 62 ± 3 µM, 4.9 ± 0.3 µM and 2.5 ± 0.4 µM, respectively.

As to `Nc1nc(N)c(CNCCc2ccc(Cl)c(Cl)c2)c(C2CCCCC2)n1` [7 y, 6‐Cyclohexyl‐5‐{[(3,4‐dichlorophenethyl)amino]methyl}pyrimidine‐2,4‐diamine], the Ki on PfDHFR-QM was 0.028 ± 0.003 µM; at PfDHFR-WT, 0.009 ± 0.0007 µM; at HsDHFR it was above 250 µM. Besides, the IC50 in the assay with KB cells worked out at 22 ± 0.1 µM; in assay [1] it was 4 ± 0.3 µM; in assay [2], 3.5 ± 0.3 µM.
